Laboratory results: ChEMBL document CHEMBL1128245, “Dual-acting thromboxane receptor antagonist/synthase inhibitors: synthesis and biological properties of [2-substituted-4-(3-pyridyl)-1,3-dioxan-5-yl] alkenoic acids” (J Med Chem, 1995)

Assays:
Canis familiaris [1] = experiment: Ex vivo TXA2 ([…]) antagonist activity was determined for U-46,619 induced aggregation (dose ratio) after 24 hr of oral dosing (1 mg/kg) in the dog; type: functional, Canis lupus familiaris
Summary of the method: (§1)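 Dogs (n = 4) dosed orally, blood sampled at 2, 5, 8 and 24 h. Platelet-rich plasma aggregated with U46619 plus a predetermined threshold ADP concentration (about 0.4–1.2 × 10^-6 M), compared before vs after dosing to give a U46619 dose ratio. ">" marks the maximum achievable ratio at top U46619 (1 × 10^-4 M).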

Canis familiaris [2] = experiment: Ex vivo TXA2 ([…]) antagonist activity was determined for U-46,619 induced aggregation (dose ratio) after 24 hr of oral dosing (3 mg/kg) in the dog; type: functional, Canis lupus familiaris; summary of the method: as §1
Canis familiaris [3] = experiment: Ex vivo TXA2 ([…]) antagonist activity was determined for U-46,619 induced aggregation (dose ratio) after 5 hr of oral dosing (10 mg/kg) in the dog; type: functional, Canis lupus familiaris; summary of the method: as §1
Canis familiaris [4] = experiment: Ex vivo TXA2 ([…]) antagonist activity was determined for U-46,619 induced aggregation (dose ratio) after 5 hr of oral dosing (1 mg/kg) in the dog; type: functional, Canis lupus familiaris; summary of the method: as §1
Canis familiaris [5] = experiment: Ex vivo TXA2 ([…]) antagonist activity was determined for U-46,619 induced aggregation (dose ratio) after 5 hr of oral dosing (3 mg/kg) in the dog; type: functional, Canis lupus familiaris; summary of the method: as §1
Homo sapiens = species on record: Homo sapiens; experiment: In vitro inhibition of U-46,619-induced aggregation of unwashed human platelets.; type: functional
Summary of the method: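 Citrated (3.2%) human venous blood spun at 200g for 10 min. Platelet-rich plasma aggregated with U46619 with or without several antagonist concentrations.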

Rattus norvegicus [6] = experiment: Ex vivo […] (TXA2 synthase) inhibitory activity after 1 hr of oral dosing (5 mg/kg) in the rat; type: functional
Summary of the method: (§2)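 Rats (n = 6) gavaged, anesthetized, aortic blood taken at 1, 3 or 5 h after dosing. A blood aliquot was challenged with collagen and TXB2 measured by radioimmunoassay; expressed as % inhibition of TXA2 synthase (±SEM).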

Rattus norvegicus [7] = experiment: Ex vivo […] (TXA2 synthase) inhibitory activity after 3 hr of oral dosing (1 mg/kg) in the rat; type: functional; summary of the method: as §2
Rattus norvegicus [8] = experiment: Ex vivo […] (TXA2 synthase) inhibitory activity after 3 hr of oral dosing (3 mg/kg) in the rat; type: functional; summary of the method: as §2
Rattus norvegicus [9] = experiment: Ex vivo […] (TXA2 synthase) inhibitory activity after 3 hr of oral dosing (5 mg/kg) in the rat; type: functional
Summary of the method: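 Conscious rats (n = 6) were gavaged with compound, then anesthetized, and blood was drawn from the abdominal aorta at 1, 3 and 5 h after dosing. A blood aliquot was stimulated with collagen and the TXB2 formed was measured by radioimmunoassay. Results are expressed as % inhibition of TXA2 synthase activity (±SEM).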

Rattus norvegicus [10] = experiment: Ex vivo […] (TXA2 synthase) inhibitory activity after 5 hr of oral dosing (10 mg/kg) in the rat; type: functional; summary of the method: as §2
Rattus norvegicus [11] = experiment: Ex vivo […] (TXA2 synthase) inhibitory activity after 5 hr of oral dosing (3 mg/kg) in the rat; type: functional; summary of the method: as §2
Rattus norvegicus [12] = experiment: Ex vivo […] (TXA2 synthase) inhibitory activity after 1 hr of oral dosing (10 mg/kg) in the rat; type: functional; summary of the method: as §2
Rattus norvegicus [13] = experiment: Ex vivo […] (TXA2 synthase) inhibitory activity after 1 hr of oral dosing (1 mg/kg) in the rat; type: functional; summary of the method: as §2
Rattus norvegicus [14] = experiment: Ex vivo TXA2 ([…]) antagonist activity was determined for U-46,619 induced aggregation (dose ratio) after 5 hr of oral dosing (5 mg/kg) in the rat; type: functional
Summary of the method: (§3)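 Conscious rats (n = 6) dosed by oral gavage, then anesthetized and bled from the abdominal aorta at 1, 3 or 5 h. Platelet-rich plasma aggregated with U46619 before and after dosing to give a U46619 dose ratio. ">" values mark the maximum dose ratio achievable at the top U46619 concentration (1 × 10^-4 M).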

Rattus norvegicus [15] = experiment: Ex vivo TXA2 ([…]) antagonist activity was determined for U-46,619 induced aggregation (dose ratio) after 1 hr of oral dosing (1 mg/kg) in the rat; type: functional; summary of the method: as §3
Rattus norvegicus [16] = experiment: Ex vivo TXA2 ([…]) antagonist activity was determined for U-46,619 induced aggregation (dose ratio) after 1 hr of oral dosing (3 mg/kg) in the rat; type: functional; summary of the method: as §3
Rattus norvegicus [17] = experiment: Ex vivo TXA2 ([…]) antagonist activity was determined for U-46,619 induced aggregation (dose ratio) after 1 hr of oral dosing (5 mg/kg) in the rat; type: functional; summary of the method: as §3
Rattus norvegicus [18] = experiment: Ex vivo TXA2 ([…]) antagonist activity was determined for U-46,619 induced aggregation (dose ratio) after 3 hr of oral dosing (1 mg/kg) in the rat; type: functional; summary of the method: as §3
Rattus norvegicus [19] = experiment: Ex vivo TXA2 ([…]) antagonist activity was determined for U-46,619 induced aggregation (dose ratio) after 3 hr of oral dosing (5 mg/kg) in the rat; type: functional; summary of the method: as §3
Rattus norvegicus [20] = experiment: Ex vivo TXA2 ([…]) antagonist activity was determined for U-46,619 induced aggregation (dose ratio) after 5 hr of oral dosing (1 mg/kg) in the rat; type: functional; summary of the method: as §3
Rattus norvegicus [21] = experiment: Ex vivo TXA2 ([…]) antagonist activity was determined for U-46,619 induced aggregation (dose ratio) after 5 hr of oral dosing (3 mg/kg) in the rat; type: functional; summary of the method: as §3
Rattus norvegicus [22] = experiment: Ex vivo TXA2 ([…]) antagonist activity was determined for U-46,619 induced aggregation (dose ratio) after 3 hr of oral dosing (3 mg/kg) in the rat; type: functional; summary of the method: as §3
Prostacyclin synthase = target: T1, Prostacyclin synthase (Homo sapiens, UniProt Q16647); experiment: In vitro inhibition of Prostaglandin I2 synthase in cultured human endothelial cells
T1 sequence (Q16647 whole entry): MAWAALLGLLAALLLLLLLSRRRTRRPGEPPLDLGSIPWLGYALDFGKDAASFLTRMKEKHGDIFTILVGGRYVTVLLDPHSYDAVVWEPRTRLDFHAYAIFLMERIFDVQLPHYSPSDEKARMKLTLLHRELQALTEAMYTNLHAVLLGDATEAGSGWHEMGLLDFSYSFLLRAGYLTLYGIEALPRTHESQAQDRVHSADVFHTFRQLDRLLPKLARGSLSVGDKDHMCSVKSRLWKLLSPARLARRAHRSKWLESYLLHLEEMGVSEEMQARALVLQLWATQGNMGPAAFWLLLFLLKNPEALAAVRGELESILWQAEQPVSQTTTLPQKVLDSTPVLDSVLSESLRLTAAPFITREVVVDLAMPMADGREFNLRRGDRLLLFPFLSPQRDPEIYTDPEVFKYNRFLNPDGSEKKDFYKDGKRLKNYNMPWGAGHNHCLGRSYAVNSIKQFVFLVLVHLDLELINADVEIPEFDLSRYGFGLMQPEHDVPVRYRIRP

IC50 (Prostacyclin synthase): 28 µM
Structure (SMILES): Cc1ccc(OC(C)(C)C2OCC(C/C=C\CCC(=O)O)C(c3cccnc3)O2)c([N+](=O)[O-])c1 (stereo in doubt; 7x)
Antagonist activity (Canis familiaris [1]): >1.4 | Antagonist activity (Canis familiaris [2]): >281 | Antagonist activity (Canis familiaris [3]): >522 | Antagonist activity (Canis familiaris [4]): >506 | Antagonist activity (Canis familiaris [5]): >321 | pA2 (Homo sapiens): 8.43 | Inhibition (Rattus norvegicus [6]): 92.9% | Inhibition (Rattus norvegicus [7]): 38.8% | Inhibition (Rattus norvegicus [8]): 82.5% | Inhibition (Rattus norvegicus [9]): 89.2% | Inhibition (Rattus norvegicus [10]): 89% | Inhibition (Rattus norvegicus [11]): 68.3% | Inhibition (Rattus norvegicus [12]): 95.6% | Inhibition (Rattus norvegicus [13]): 61.8% | Antagonist activity (Rattus norvegicus [14]): >47 | Antagonist activity (Rattus norvegicus [15]): >21 | Antagonist activity (Rattus norvegicus [16]): >34 | Antagonist activity (Rattus norvegicus [17]): >60 | Antagonist activity (Rattus norvegicus [18]): >27 | Antagonist activity (Rattus norvegicus [19]): >59 | Antagonist activity (Rattus norvegicus [20]): >9 | Antagonist activity (Rattus norvegicus [21]): >21 | Antagonist activity (Rattus norvegicus [22]): >23
